Activity calls are given as the source filed them. The calls are words filed in the database; no cut-off is given here.
Key:
[1] = target: T1, Androgen receptor (Homo sapiens, UniProt P10275); test: Inhibition of androgen receptor binding function 3 in eGFP-expressing human LNCAP cells containing androgen-responsive probasin-derived promoter assessed as reduction in androgen receptor transcriptional activity after 3 days; assay type: cell-based
T1 sequence (P10275 whole entry): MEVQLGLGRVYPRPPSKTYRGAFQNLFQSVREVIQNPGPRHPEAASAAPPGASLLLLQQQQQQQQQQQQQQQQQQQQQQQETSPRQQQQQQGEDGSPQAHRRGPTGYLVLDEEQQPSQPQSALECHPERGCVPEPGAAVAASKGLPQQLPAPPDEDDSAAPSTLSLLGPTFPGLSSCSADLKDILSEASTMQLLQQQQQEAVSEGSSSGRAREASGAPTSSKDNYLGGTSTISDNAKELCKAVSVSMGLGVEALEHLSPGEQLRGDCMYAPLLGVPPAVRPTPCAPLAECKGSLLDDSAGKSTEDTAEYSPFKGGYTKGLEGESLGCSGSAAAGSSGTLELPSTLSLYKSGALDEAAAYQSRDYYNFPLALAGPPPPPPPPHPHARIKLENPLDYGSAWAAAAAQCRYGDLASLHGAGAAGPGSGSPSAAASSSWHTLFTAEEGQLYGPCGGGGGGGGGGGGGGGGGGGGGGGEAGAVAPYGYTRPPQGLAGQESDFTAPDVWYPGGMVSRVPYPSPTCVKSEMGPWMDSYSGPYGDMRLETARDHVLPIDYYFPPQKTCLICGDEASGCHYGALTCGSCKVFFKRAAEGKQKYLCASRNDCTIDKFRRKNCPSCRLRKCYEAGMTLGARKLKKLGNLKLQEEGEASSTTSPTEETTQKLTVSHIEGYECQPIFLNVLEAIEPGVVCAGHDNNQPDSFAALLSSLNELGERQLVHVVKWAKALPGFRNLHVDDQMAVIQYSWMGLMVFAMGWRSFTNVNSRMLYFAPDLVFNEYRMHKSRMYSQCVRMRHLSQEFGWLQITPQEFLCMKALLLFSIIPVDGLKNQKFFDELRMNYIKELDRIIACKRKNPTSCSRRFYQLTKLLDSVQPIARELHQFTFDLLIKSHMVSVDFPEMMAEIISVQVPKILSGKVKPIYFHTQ
Procedure, shortened: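 eGFP reporter of AR transcriptional activity in LNCaP cells; concentration titration (0−12.5 μM in dose-response); mean of two independent experiments in triplicate (n = 6), SEM; IC50 by fitting log inhibitor concentration vs % activation.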

[2] = target: T1, Androgen receptor; test: Inhibition of androgen receptor binding function 3 in human LNCAP cells containing androgen-responsive probasin-derived promoter assessed as reduction in PSA expression after 3 days by […] assay; assay type: cell-based
Procedure, shortened: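 PSA levels measured in LNCaP cells across a dose range (0−6.25 μM in dose-response curve); IC50 from the dose-dependent decrease of PSA.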

[3] = target: T2, Androgen receptor (Homo sapiens) (UniProt P10275); test: Inhibition of androgen receptor binding function 3 in eGFP-expressing human LNCAP cells containing androgen-responsive probasin-derived promoter assessed as reduction in androgen receptor transcriptional activity at 3 uM after 3 days; assay type: cell-based
T2 sequence (whole entry): T1 sequence (P10275 whole entry)

[4] = target: T2, Androgen receptor (Homo sapiens); test: Displacement of SRC2 peptide from activation function 2 domain of androgen receptor (unknown origin)
[5] = target: T2, Androgen receptor (Homo sapiens); test: Displacement of androgen from androgen binding site of androgen receptor (unknown origin)
[6] = tested on: MR49F; test: Antiproliferative activity against enzalutamide-resistant human MR49F cells at 10 uM after 4 days by MTS assay; assay type: functional, cell-based
[7] = Solubility of the compound at high drug level; assay type: physicochemical
[8] = target: T2, Androgen receptor (Homo sapiens); test: Direct reversible binding affinity to super-streptavidin bound biotinylated androgen receptor ligand binding domain (unknown origin) expressed in Escherichia coli BL21 by bio-layer Interferometry assay
Procedure, shortened: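 Biolayer interferometry of direct, reversible binding to AR LBD; dose-response with compound at 0−50 μM or 0−100 μM.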

[9] = tested on: LNCaP; test: Antiproliferative activity against human LNCAP cells after 4 days by MTS assay; assay type: functional, cell-based; settings: 96 h
Procedure, shortened: (§1)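 MTS viability assay in LNCaP (androgen-stimulated), enzalutamide-resistant MR49F (LNCaP-derived) and androgen-independent PC3 cells; compounds added in serial concentrations, viability read after 4 days of incubation; IC50 from dose-response curves.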

[10] = tested on: PC-3; test: Antiproliferative activity against androgen receptor-independent human PC3 cells after 4 days by MTS assay; assay type: functional, cell-based; procedure, shortened: as §1
[11] = Antiproliferative activity against enzalutamide-resistant human MR49F cells after 4 days by MTS assay; assay type: functional, cell-based; settings: 96 h; procedure, shortened: as §1
[12] = target: T1, Androgen receptor

Compound | IC50 [1] | IC50 [2] | inhibition [3] | inhibition [4] | inhibition [5] | inhibition [6] | solubility [7] | Activity [8] | IC50 [9] | inhibition [10] | IC50 [11] | IC50 [12]
CN(Cc1ccc(Br)o1)C(=O)c1cc2ccc(F)cc2[nH]1 | 15.7 µM | 8.09 µM | > 50% | inactive | inactive |  |  |  |  |  |  | 
CC(C)N(Cc1ccco1)C(=O)c1cc2cc(C(F)(F)F)ccc2[nH]1 | 5.2 µM | 5.29 µM | > 50% | inactive | inactive |  |  |  |  |  |  | 
COCCN(Cc1ccco1)C(=O)c1cc2cc(F)ccc2[nH]1 | 6.47 µM | 6.62 µM | > 50% | inactive | inactive |  |  |  |  |  |  | 
Cc1ccc2[nH]c(C(=O)N(Cc3ccco3)C(C)C)cc2c1 | 1.3 µM | 1.2 µM | > 50% | inactive | inactive |  |  |  |  |  |  | 
Cc1ccc(CN(C(=O)c2cc3cccc(F)c3[nH]2)C(C)C)o1 | 1 µM | 1.2 µM | > 50% | inactive | inactive |  |  |  |  |  |  | 
O=C(c1cc2ccc(F)cc2[nH]1)N(Cc1ccco1)Cc1ccco1 | 4.04 µM | 5.48 µM | > 50% | inactive | inactive |  |  |  |  |  |  | 
Cc1ccc2[nH]c(C(=O)N(Cc3ccc(C)o3)C(C)C)cc2c1 | 2.67 µM | 1.77 µM | > 50% | inactive | inactive |  |  |  |  |  |  | 
Cc1ccc(CN(C)C(=O)c2cc3cc(F)ccc3[nH]2)o1 | 9.44 µM | 6.56 µM | > 50% | inactive | inactive |  |  |  |  |  |  | 
Cc1ccc2cc(C(=O)N(Cc3ccc(C)o3)C(C)C)[nH]c2c1 | 2.89 µM | 1.65 µM | > 50% | inactive | inactive |  |  |  |  |  |  | 
Cc1ccc(CN(C(=O)c2cc3cc(F)ccc3[nH]2)C(C)C)o1 | 1.1 µM | 1.38 µM | > 50% | inactive | inactive |  |  |  |  |  |  | 
CNC(=O)c1ccc(N2C(=S)N(c3ccc(C#N)c(C(F)(F)F)c3)C(=O)C2(C)C)cc1F |  |  |  |  |  | inactive |  |  |  |  |  | 
CC(C)N(Cc1ccco1)C(=O)c1cc2cc(F)ccc2[nH]1 | 0.6 µM | 0.5 µM | > 50% | inactive | inactive |  | Insoluble |  |  |  |  | 
N#CCCN(Cc1ccccc1)C(=O)c1cc2ccccc2[nH]1 | 7.51 µM | 4.58 µM | > 50% | inactive | inactive |  |  |  |  |  |  | 
CN(Cc1cccs1)C(=O)c1cc2ccc(F)cc2[nH]1 | 3.38 µM | 5.45 µM | > 50% | inactive | inactive |  |  |  |  |  |  | 
CC(C)N(Cc1ccco1)C(=O)c1cc2ccc(F)cc2[nH]1 | 0.43 µM | 0.53 µM | > 50% | inactive | inactive |  | Insoluble |  |  |  |  | 
CN(Cc1ccc(Br)s1)C(=O)c1cc2ccc(F)cc2[nH]1 | 3.53 µM | 3.06 µM | > 50% | inactive | inactive |  |  |  |  |  |  | 
Cc1ccc2cc(C(=O)N(Cc3ccco3)C(C)C)[nH]c2c1 | 1.02 µM | 0.85 µM | > 50% | inactive | inactive |  |  |  |  |  |  | 
Cc1ccc(CN(C(=O)c2cc3ccc(F)cc3[nH]2)C(C)C)o1 | 0.7 µM | 0.84 µM | > 50% | inactive | inactive |  |  | Active | 0.55 µM | inactive | 1.31 µM | 2.18 µM
Cc1ccc(CN(C(=O)c2cc3ccccc3[nH]2)C(C)C)o1 | 3.32 µM | 3.42 µM | > 50% | inactive | inactive |  |  | Dose-dependent effect |  |  |  | 
